From ChEMBL document CHEMBL1138206, “Lead compounds for antimalarial chemotherapy: purine base analogs discriminate between human and P. falciparum 6-oxopurine phosphoribosyltransferases” (J Med Chem, 2006)
The source made the active and inactive calls. The calls are words filed in the database; no cut-off is given here.

How the values were obtained:
Plasmodium falciparum [1] = assay: Antiplasmodial activity against Plasmodium falciparum 3D7; assay type: functional, organism-based
How it was run: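 P. falciparum 3D7 kept in erythrocyte culture. Triplicate cultures exposed to a range of purine base concentrations for 48 h, without radiolabel. Giemsa-stained blood smears examined by light microscopy to determine parasitemia. IC50 taken as the inhibition of growth, from counts of viable parasites.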

Plasmodium falciparum [2] = system: Plasmodium falciparum
Plasmodium falciparum [3] = system: Plasmodium falciparum; remark: listed apart in the source
Plasmodium falciparum [4] = assay: Inhibition of [3H]hypoxanthine uptake in Plasmodium falciparum 3D7; assay type: functional, organism-based; conditions: 3D7, 48 h
Plasmodium falciparum [5] = assay: Antimalarial activity against Plasmodium falciparum; assay type: functional, organism-based
How it was run: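 P. falciparum 3D7, a laboratory-adapted isolate, was kept in erythrocyte culture. Triplicate cultures were exposed to a range of purine base concentrations with 0.5 µCi/well [3H]hypoxanthine for 48 h, and label incorporation into nucleic acids was measured. Parallel cultures without label were run for 48 h, and parasitemia was read on Giemsa-stained smears by light microscopy. IC50 was derived for each read-out.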

Plasmodium falciparum [6] = assay: Inhibition of [3H]hypoxanthine uptake into Plasmodium falciparum 3D7 at 125 uM; assay type: functional, organism-based
Plasmodium falciparum [7] = assay: Antimalarial activity against Plasmodium falciparum 3D7 at 125 uM; assay type: functional, organism-based
Plasmodium chabaudi = assay: Inhibition of Plasmodium chabaudi 6 oxopurine phosphoribosyl transferase
Sphi609 [8] = assay: Inhibition of Escherichia coli Sphi609 cells expressing Plasmodium falciparum HGXPRT; assay type: functional, cell-based
Sphi609 [9] = assay: Inhibition of Escherichia coli Sphi609 cells expressing human HGPRT; assay type: functional, cell-based
Plasmodium lophurae = assay: Inhibition of Plasmodium lophurae 6 oxopurine phosphoribosyl transferase
Plasmodium falciparum [10] = assay: Inhibition of [3H]hypoxanthine uptake into Plasmodium falciparum 3D7 at 130 uM; assay type: functional, organism-based
Plasmodium falciparum [11] = assay: Antimalarial activity against Plasmodium falciparum 3D7 at 130 uM; assay type: functional, organism-based
[12] = Inhibition of Toxoplasma gondii 6 oxopurine phosphoribosyl transferase
Plasmodium falciparum [13] = assay: Antimalarial activity against Plasmodium falciparum 3D7 at 120 uM; assay type: functional, organism-based
Plasmodium falciparum [14] = assay: Inhibition of [3H]hypoxanthine uptake into Plasmodium falciparum 3D7 at 120 uM; assay type: functional, organism-based
[15] = Inhibition of Plasmodium falciparum HGXPRT at pH 7.4
[16] = substrate: Oc1ncnc2[nH]ncc12; conditions: Homo sapiens
[17] = substrate: O=c1[nH]cnc2nc[nH]c12; conditions: Homo sapiens
[18] = substrate: Sc1ncnc2nc[nH]c12; conditions: Homo sapiens
[19] = substrate: Nc1nc2[nH]cnc2c(=O)[nH]1; conditions: Homo sapiens
[20] = substrate: Nc1nc2[nH]cnc2c(=S)[nH]1; conditions: Homo sapiens
[21] = substrate: Oc1ncnc2[nH]ncc12; conditions: Homo sapiens; remark: listed apart in the source
[22] = substrate: O=c1[nH]cnc2nc[nH]c12; conditions: Homo sapiens; remark: listed apart in the source
[23] = substrate: Sc1ncnc2nc[nH]c12; conditions: Homo sapiens; remark: listed apart in the source
[24] = substrate: Nc1nc2[nH]cnc2c(=O)[nH]1; conditions: Homo sapiens; remark: listed apart in the source
[25] = substrate: Nc1nc2[nH]cnc2c(=S)[nH]1; conditions: Homo sapiens; remark: listed apart in the source
[26] = substrate: Nc1nc(O)c2[nH]nnc2n1; conditions: Homo sapiens

O=c1[nH]cnc2[nH]nnc12
IC50 (Plasmodium falciparum [1]): 38 µM | Km (Plasmodium falciparum [2]): 145 µM | Km (Plasmodium falciparum [3]): 25.6 µM | IC50 (Plasmodium falciparum [4]): 90 µM

Oc1ncnc2[nH]ncc12 [ALLOPURINOL]
Km (Plasmodium falciparum [2]): 11.7 µM | Activity (Plasmodium falciparum [5]): inactive | Km (Plasmodium falciparum [3]): 10.5 µM | IC50 (Plasmodium falciparum [4]): ≥ 150 µM

Nc1nc(O)c2[nH]nnc2n1 [8-AZAGUANINE]
IC50 (Plasmodium falciparum [1]): 18 µM | Km (Plasmodium falciparum [2]): 26.6 µM | Km (Plasmodium falciparum [3]): 12.6 µM | IC50 (Plasmodium falciparum [4]): 6.6 µM

Nc1nc(Cl)c2nc[nH]c2n1 [6-CHLOROGUANINE]
IC50 (Plasmodium falciparum [1]): 10 µM | Km (Plasmodium falciparum [3]): 176 µM | IC50 (Plasmodium falciparum [4]): 67 µM

O=c1[nH]c(S)nc2[nH]cnc12
Activity (Plasmodium falciparum [6]): inactive | Activity (Plasmodium falciparum [7]): inactive

Nc1nc2[nH]cnc2c(=S)[nH]1 [THIOGUANINE]
IC50 (Plasmodium falciparum [1]): 10 µM | Activity (Plasmodium chabaudi): Active | Activity (Sphi609 [8]): Active | Km (Plasmodium falciparum [2]): 1.9 µM | Activity (Sphi609 [9]): Active | Km (Plasmodium falciparum [3]): 0.75 µM | Activity (Plasmodium lophurae): Active | IC50 (Plasmodium falciparum [4]): 21.3 µM

O=c1[nH]c(=O)c2nc[nH]c2[nH]1
Km (Plasmodium falciparum [2]): 420 µM | Activity (Plasmodium falciparum [10]): inactive | Km (Plasmodium falciparum [3]): 189 µM | Activity (Plasmodium falciparum [11]): inactive

Nc1nc2ncnc-2c[nH]1 [2-AMINOPURINE]
Ki [12]: 60 µM

O=c1[nH]c(=S)c2nc[nH]c2[nH]1
Activity (Plasmodium falciparum [13]): inactive | Activity (Plasmodium falciparum [14]): inactive | Km (Plasmodium falciparum [3]): 82 µM

Sc1ncnc2nc[nH]c12 [MERCAPTOPURINE ANHYDROUS]
IC50 (Plasmodium falciparum [1]): 2 µM | Activity (Plasmodium chabaudi): Active | Activity (Sphi609 [8]): Active | Km (Plasmodium falciparum [2]): 1.6 µM | Activity (Sphi609 [9]): Active | Km (Plasmodium falciparum [3]): 0.02 µM | Activity (Plasmodium lophurae): Active | IC50 (Plasmodium falciparum [4]): 1.3 µM

O=c1[nH]cnc2nc[nH]c12 [HYPOXANTHINE]
Km (Plasmodium falciparum [2]): 0.9 µM | Km (Plasmodium falciparum [3]): 0.07 µM | IC50 (Plasmodium falciparum [4]): 4.2 µM

O=c1[nH]c(=O)c2nn[nH]c2[nH]1
Ki [15]: ≥ 100 µM

Nc1nc2[nH]cnc2c(=O)[nH]1 [GUANINE]
IC50 (Plasmodium falciparum [1]): 60 µM | Km (Plasmodium falciparum [2]): 1.4 µM | Km (Plasmodium falciparum [3]): 0.83 µM | IC50 (Plasmodium falciparum [4]): 35.3 µM

B1: Hypoxanthine-guanine phosphoribosyltransferase (Homo sapiens), P00492 (protein)
chain: MATRSPGVVISDDEPGYDLDLFCIPNHYAEDLERVFIPHGLIMDRTERLARDVMKEMGGHHIVALCVLKGGYKFFADLLDYIKALNRNSDRSIPMTVDFIRLKSYCNDQSTGDIKVIGGDDLSTLTGKNVLIVEDIIDTGKTMQTLLSLVRQYNPKMVKVASLLVKRTPRSVGYKPDFVGFEIPDKFVVGYALDYNEYFRDLNHVCVISETGKAKYKA
Km [16]: 135 µM | Km [17]: 3.1 µM | Km [18]: 3 µM | Km [19]: 1.9 µM | Km [20]: 5.9 µM | Km [21]: 47.9 µM | Km [22]: 3.4 µM | Km [23]: 1.15 µM | Km [24]: 1.9 µM | Km [25]: 1.7 µM | Km [26]: 72 µM
